Screening results from PubChem.
RGS4 pot: RGS4 potentiation or activation. HEK293 M3R/inducible RGS4, carbachol calcium flux Fluo4; hits give low values. B-score at 10 µM. hit rate 0.92% among 310,000;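 active = B-score of the integrated calcium signal more than 4 SD below the library mean, with starting fluorescence not abnormally high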;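 also: negative B-score means reduced calcium response which marks RGS4 activation or potentiation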
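Assay system: HEK293 FlpIn-TREx cells, stable M3R, doxycycline-inducible RGS4 / Probe or stimulus: carbachol, ECmax concentration / Times: overnight RGS4 induction, 30 min dye load 37 °C, 20 min compound RT / Signal: kinetic calcium fluorescence imaging with Fluo4-AM dye, 2 µM / Measure: Agonist-evoked peak-minus-minimum fluorescence over baseline, integrated ratio, B score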
MrgX1 agonist: activates human MrgX1 receptor signaling. hit rate 0.44% among 310,000. AID 588627. Q96LB2. MrgX1-HEK293 cells, Fluo-4 calcium fluorescence, agonist mode; hits give high values. B-score at 10 µM;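 active = calcium response B-score plate-corrected fluorescence ratio at least 3 library SD, with starting fluorescence B-score inside 5 SD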
Target sequence (Q96LB2 whole entry, looked up): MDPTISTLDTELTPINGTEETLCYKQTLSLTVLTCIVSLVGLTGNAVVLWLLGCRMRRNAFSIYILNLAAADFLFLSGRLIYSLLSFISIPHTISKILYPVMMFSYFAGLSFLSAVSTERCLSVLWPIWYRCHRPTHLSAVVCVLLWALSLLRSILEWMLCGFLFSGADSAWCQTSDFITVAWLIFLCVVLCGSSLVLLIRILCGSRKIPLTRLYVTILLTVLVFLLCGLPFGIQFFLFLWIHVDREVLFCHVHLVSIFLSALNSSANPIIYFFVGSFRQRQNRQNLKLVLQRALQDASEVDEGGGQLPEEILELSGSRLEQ
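System: HEK293 cells stably expressing human MrgX1 receptor; Dosing: test compound in the initial addition of three; Schedule: overnight plating, then 30 min 37 °C plus 30 min room-temperature dye loading; Detection: kinetic calcium dye fluorescence, Fluo-4 NW; Controls: per-plate positive and negative controls for Z′ factor.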
MrgX1 antag: blocks BAM8-22 activation of human MrgX1 receptor; hit rate 1.3% among 310,000; Q96LB2; MRGX1-HEK293 calcium flux, Fluo-4, BAM8-22 antagonism; hits give low values; AID 588676; B-score at 10 µM;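 active = calcium-response B-score plate-corrected more than 3 library SD below zero, starting fluorescence within 5 deviations, no agonist response on first addition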;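 also: peak minus trough fluorescence over baseline after final BAM8-22 challenge near maximal dose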
MrgX1 allo act: human MrgX1 positive allosteric modulation, primary screen. hit rate 0.63% among 310,000. MrgX1-HEK293, Fluo-4 calcium flux, FDSS; hits give high values. B-score at 10 µM;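 active = plate-corrected calcium response at least 3 library SD above typical, normal starting fluorescence, not activating the receptor alone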;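 also: compound read alongside a low EC10 to EC30 dose of BAM8-22 agonist; peak minus trough fluorescence over baseline measured at the second addition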
Hep lipid drop: modulators of hepatic lipid droplet formation; inhibition, % at 6.5 µM; AID 1656; hit rate 0.4% among 240,000; AML12 mouse hepatocytes, oleate lipid droplets, BODIPY imaging;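 active = lipid droplet intensity inhibited by at least 50%, with more than 500 cells counted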
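Material: mouse AML12 hepatocyte cell line, fixed after treatment; Timing: compound with oleate, overnight; Technique: high-content imaging of BODIPY-stained droplets and DAPI nuclei; Probe or stimulus: oleate, 100 µM final; Dosing: compound at 6.5 µM only.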
RGS4 inh: inhibitors of human RGS4. HEK293 M3R/RGS4 inducible, Fluo-4 calcium flux; hits give high values; triggered by carbachol at its EC20. P49798. hit rate 0.45% among 310,000. AID 463165. B-score at 10 µM;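 active = B-score, a plate-corrected calcium signal, over three deviations above library mean, with baseline fluorescence within five deviations of library mean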;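 also: RGS4 expression induced by doxycycline in cells with stable M3 receptor; B-score is computed from the integrated fluorescence ratio over baseline after carbachol; higher B-score means a larger calcium signal and so more RGS4 inhibition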
Target sequence (P49798 whole entry, looked up): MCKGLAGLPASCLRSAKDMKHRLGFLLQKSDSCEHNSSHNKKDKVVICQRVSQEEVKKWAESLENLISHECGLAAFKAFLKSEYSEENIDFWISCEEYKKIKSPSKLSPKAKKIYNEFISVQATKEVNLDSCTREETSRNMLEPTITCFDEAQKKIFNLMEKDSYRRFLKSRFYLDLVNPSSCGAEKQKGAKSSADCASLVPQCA
Hep lipid conf: hepatic lipid droplet formation inhibition, confirmed. shares compounds with Hep lipid drop. AML12 mouse hepatocytes, BODIPY lipid droplet imaging; droplets induced with 100 µM oleic acid. inhibition, % at 5.2 µM. hit rate 65% among 870. AID 463183;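 active = inhibition of lipid droplet metric at least 50%, with more than 300 cells in each of four replicates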;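 also: plate controls were DMSO with oleic acid for no effect and 5 µM Triacsin-C for full effect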
AML12 cytotox: AML12 hepatocyte cytotoxicity (counter-screen); shares compounds with Hep lipid drop; hit rate 3% among 870; AML12 mouse hepatocytes, DAPI nuclear morphology cytotoxicity imaging; hits give high values; cells fed 100 µM oleate overnight; AID 463200; z-score at 5 µM; in the data active = z-score above about 6.3;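 also: compound exposure lasted overnight at 37 °C before fixation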
AML12 tox conf: AML12 hepatocyte cytotoxicity, confirmed; shares compounds with Hep lipid drop; AML12 mouse hepatocyte viability, ATP luminescence; cells loaded with 100 µM oleic acid; cytotoxicity, % at 50 µM; 530 tested, under 10 active; AID 463219;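 active = cytotoxicity above 50% in each of four replicates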;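 also: compound exposure lasted overnight at 37 °C before the ATP read; 0% = DMSO-treated cells and 100% = wells with no cells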
The depositor's hits bear a star. The list is not random: actives were taken first. Their share in the collection is about 3.8%.

Screening CCOC(=O)C1CCN(C(=O)Cn2ncc3c([nH]c4ccccc43)c2=O)CC1 returned RGS4 pot inactive, MrgX1 agonist inactive, MrgX1 antag inactive, MrgX1 allo act inactive, Hep lipid drop 7.3 and RGS4 inh inactive.
For CCC(C)(C)NC(=O)C(c1sccc1C)N(Cc1ccco1)C(=O)c1csnn1 (configuration not stated) the results were RGS4 pot inactive, MrgX1 agonist inactive, MrgX1 antag inactive, MrgX1 allo act inactive, Hep lipid drop 57.5*, RGS4 inh inactive, Hep lipid conf 69.8*, AML12 cytotox -0.471 and AML12 tox conf 11.8.
For Cc1cc(=O)oc2cc(OCC(=O)NCCCN3CCCC3=O)ccc12 the results were RGS4 pot inactive, MrgX1 agonist inactive, MrgX1 antag inactive, MrgX1 allo act inactive, Hep lipid drop 51.8*, RGS4 inh inactive, Hep lipid conf 21.1 and AML12 cytotox -0.744.
CCN(CC)CCNC(=O)CNC(=O)c1nn(-c2ccc(OC)cc2OC)c(=O)c2ccccc12 was read as RGS4 pot inactive, MrgX1 agonist inactive, MrgX1 antag inactive, MrgX1 allo act inactive and RGS4 inh inactive.
For CCOC(=O)c1cc(CC)sc1NC(=O)C1CC(=O)NN1Cc1ccccc1 (configuration not stated) the results were RGS4 pot inactive, MrgX1 agonist inactive, MrgX1 antag inactive, MrgX1 allo act inactive, Hep lipid drop 82.4*, RGS4 inh inactive, Hep lipid conf 109.6*, AML12 cytotox -0.278 and AML12 tox conf -3.4.
For COc1ccc(NC(=O)c2cccc(-n3c(C)ccc3C)c2)c(OC)c1 the results were RGS4 pot inactive, MrgX1 agonist inactive, MrgX1 antag inactive, MrgX1 allo act inactive, Hep lipid drop -1.1 and RGS4 inh inactive.
Oc1ccccc1C=NCCN=Cc1ccccc1O was read as RGS4 pot inactive, MrgX1 agonist inactive, MrgX1 antag inactive, MrgX1 allo act inactive, Hep lipid drop 10.2 and RGS4 inh inactive.
O=C(Nc1cc(S(=O)(=O)Nc2ccc(Cl)cc2)ccc1N1CCCCC1)c1ccc(F)cc1Cl was read as RGS4 pot inactive, MrgX1 agonist inactive, MrgX1 antag inactive, MrgX1 allo act inactive, Hep lipid drop -3.6 and RGS4 inh inactive.
Screening COc1ccc(-c2c/c(=N\c3nc(-c4ccccc4)c(C)s3)c3ccccc3o2)cc1O returned RGS4 pot inactive, MrgX1 agonist inactive, MrgX1 antag inactive, MrgX1 allo act inactive, Hep lipid drop 57.6*, RGS4 inh inactive, Hep lipid conf -19.8 and AML12 cytotox 22.8*.
Screening O=C(c1ccc(Cl)c([N+](=O)[O-])c1)N1CCN(Cc2ccc3c(c2)OCO3)CC1 returned RGS4 pot inactive, MrgX1 agonist inactive, MrgX1 antag inactive, MrgX1 allo act inactive, Hep lipid drop 9.4 and RGS4 inh inactive.
Screening COc1ccc(C(CC(=O)c2ccc(C)cc2)Nc2ccc([N+](=O)[O-])cc2)cc1 (configuration not stated) returned RGS4 pot inactive, MrgX1 agonist inactive, MrgX1 antag inactive, MrgX1 allo act inactive, Hep lipid drop -8.5 and RGS4 inh inactive.
COc1ccc(CCNC(=O)c2c(N)no[n+]2[O-])cc1OC was read as RGS4 pot inactive, MrgX1 agonist inactive, MrgX1 antag inactive, MrgX1 allo act inactive, Hep lipid drop -10.1 and RGS4 inh inactive.
Screening CC(=O)Nc1cccc(-c2cc(C)c3cc4c(cc3n2)OCO4)c1 returned RGS4 pot inactive, Hep lipid drop -0.5 and RGS4 inh inactive.
CCOc1ccc(CCNC(=O)CSc2n[nH]c(N)n2)cc1OCC was read as RGS4 pot inactive, MrgX1 agonist inactive, MrgX1 antag inactive, MrgX1 allo act inactive, Hep lipid drop 1.2 and RGS4 inh inactive.
`CCN1CCN(c2ccc(NC(=O)c3cccc(F)c3)cc2Cl)CC1` gave RGS4 pot inactive, MrgX1 agonist inactive, MrgX1 antag inactive, MrgX1 allo act inactive, Hep lipid drop 7.6 and RGS4 inh inactive.
Screening COc1ccc(-c2nc(NC(=O)Cn3ccc(C(F)(F)F)n3)sc2C)cc1 returned RGS4 pot inactive, MrgX1 agonist inactive, MrgX1 antag inactive, MrgX1 allo act inactive, Hep lipid drop 67.8*, RGS4 inh inactive, Hep lipid conf 103.9*, AML12 cytotox -0.302 and AML12 tox conf 36.8.
Screening Cc1ccc(N=Nc2ccc3ccccc3c2O)cc1 returned RGS4 pot inactive, MrgX1 agonist inactive, MrgX1 antag inactive, MrgX1 allo act inactive, Hep lipid drop 82.1*, RGS4 inh inactive, Hep lipid conf 52.6 and AML12 cytotox 0.114.
For O=[N+]([O-])c1ccccc1S(=O)(=O)Nc1nc2ccccc2s1 the results were RGS4 pot inactive, MrgX1 agonist inactive, MrgX1 antag inactive, MrgX1 allo act inactive, Hep lipid drop 1.0 and RGS4 inh inactive.
COc1ccc(C(=O)CSc2nnc(CC(=O)Nc3ccccc3OC)n2C)cc1 was read as RGS4 pot inactive, MrgX1 agonist inactive, MrgX1 antag inactive, MrgX1 allo act inactive, Hep lipid drop 59.1*, RGS4 inh inactive, Hep lipid conf 56.1, AML12 cytotox -0.912 and AML12 tox conf 8.6.
For Cc1ccc2cc(C)c3nnc(SCC(=O)Nc4nc5c(s4)CCCC5)n3c2c1C the results were RGS4 pot inactive, MrgX1 agonist inactive, MrgX1 antag inactive, MrgX1 allo act inactive and RGS4 inh inactive.
CCOC(=O)c1sc(=S)n(CC)c1N was read as RGS4 pot inactive, MrgX1 agonist inactive, MrgX1 antag inactive, MrgX1 allo act inactive and RGS4 inh inactive.
`Cc1ccc(-c2cc(-c3c(C)nn(C)c(=O)c3N)[nH]n2)cc1` gave RGS4 pot inactive, MrgX1 agonist inactive, MrgX1 antag inactive, MrgX1 allo act inactive, Hep lipid drop 56.2*, RGS4 inh inactive, Hep lipid conf 78.6* and AML12 cytotox -0.359.
